# PDI inh: blocks human protein disulfide isomerase activity; P07237; PDI insulin aggregation turbidity, A650, 90 min; inhibition, % at 10 µM; hit rate 0.052% among 350,000; AID 588391;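 active = mean inhibition across replicates of 30% or more, whatever share of single replicates reach that level; inconclusive = mean inhibition below 30% while every single replicate reaches 30%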
# Target sequence (P07237 whole entry, looked up): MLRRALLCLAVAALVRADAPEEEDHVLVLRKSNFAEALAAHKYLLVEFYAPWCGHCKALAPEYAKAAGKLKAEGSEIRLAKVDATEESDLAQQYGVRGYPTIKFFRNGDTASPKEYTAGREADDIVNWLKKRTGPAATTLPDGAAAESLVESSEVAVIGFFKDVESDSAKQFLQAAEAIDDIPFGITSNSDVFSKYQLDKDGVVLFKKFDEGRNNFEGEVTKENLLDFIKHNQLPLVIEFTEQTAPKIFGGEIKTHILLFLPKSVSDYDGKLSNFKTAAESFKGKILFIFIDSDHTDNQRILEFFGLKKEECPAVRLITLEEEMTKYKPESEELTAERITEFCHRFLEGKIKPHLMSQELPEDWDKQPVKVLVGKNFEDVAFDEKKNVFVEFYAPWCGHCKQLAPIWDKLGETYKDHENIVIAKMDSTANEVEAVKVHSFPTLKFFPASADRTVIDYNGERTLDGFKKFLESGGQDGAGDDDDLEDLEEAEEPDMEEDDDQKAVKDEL
# Statin myotox sup: suppression of simvastatin myotoxicity; AID 602340; rescue of ATP level, % at 7.49 µM; hit rate 0.78% among 330,000; C2C12 myotubes + simvastatin, ATP luminescence, 48 h; scaled: DMSO 0, geranylgeraniol control 100;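 active = mean ATP rescue above about 67%, or every replicate alone reaching that limit, limit read from the data, passing the limit was not always enough; inconclusive = no clear call, values can overlap the other calls; inactive = mean under the limit and some replicate under it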;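 also: myotubes were challenged with 10 µM simvastatin during compound exposure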
# Cneo AK release: Cryptococcus neoformans lysis via adenylate kinase release. C. neoformans lysis, adenylate kinase release luminescence, 4 h; normalised: neutral wells 0, clomiphene wells 100. lysis activity, % at 15 µM. hit rate 0.2% among 360,000. AID 651654;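 active = mean lysis activity across replicates of at least 80%, whatever share of replicates individually reach that level; inactive = mean lysis activity below 80%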
#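 Test system: log-phase Cryptococcus neoformans yeast cells; Quantity: yeast cell density of 5 × 10^6 cells/mL; Buffer or medium: YPD; Doses: single compound concentration per well; Timing: 4 h at 37 °C static, read 1 h later; Measured by: AK luminescence; Read-out basis: lysis from increased AK signal; Control set: Clomiphene as positive control.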
# DENV2 CPE: DENV2-induced cell death inhibition; DENV2-infected cells, cytopathic effect rescue, plate reader; CPE inhibition, % at 9.99 µM; hit rate 1.7% among 350,000; AID 651640; in the data active = CPE inhibition above about 20%, passing the limit was not always enough; inconclusive = no clear call, values can overlap the other calls; tested in BHK-21 cells;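 also: 0% = median of neutral control wells and 100% = median of positive control wells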
# CFTR F508del cor: CFTR F508del correction in bronchial cells; hit rate 0.36% among 350,000; AID 720511; CFBE cells, YFP halide quenching; stimulated with forskolin plus potentiator P3; % fluorescence drop versus neutral controls; activity (quench increase), % at 7.58 µM;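 active = mean added fluorescence quench of at least 8% versus neutral control, with both replicates also reaching 8%; inconclusive = only one of the mean or replicate conditions met; inactive = mean below 8% and not both replicates reaching 8%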;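 also: cells transiently co-express mutant CFTR-F508del with the halide-sensitive YFP; corrector assay measuring rescue of mutant channel to the surface after 24 h compound exposure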
# ERp5 inh: blocks human ERp5 reductase activity on insulin. Q15084. ERp5 insulin aggregation, absorbance 650 nm, 90 min. inhibition, % at 9.99 µM. hit rate 0.05% among 350,000. AID 651711;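 active = mean replicate inhibition above about 25%, with every replicate also reaching it, limit read from the data, passing the limit was not always enough; inconclusive = only one of those two criteria met; inactive = neither criterion met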
# An asterisk follows results filed as active; ? = inconclusive; . = not tested or not shown; ! = not confirmed by another sample. Shown are actives, neighbours in structure and some others; about 2.3% of the full set was active somewhere.
SMILES,PDI inh,Statin myotox sup,Cneo AK release,DENV2 CPE,CFTR F508del cor,ERp5 inh
COc1ccc(S(=O)(=O)Nc2ccc3c(c2)C(=O)N([C@@H](C)CO)C[C@@H](C)[C@H](CN(C)C(=O)Nc2ccccc2)OCCCC[C@@H](C)O3)cc1,.,8,-1,-2,-5,13
O=c1[nH]c(/C=C/c2cccc3ccccc23)nc2ccccc12,1,.,.,-3,2,3
CO[C@@H]1CN(C)C(=O)c2ccc(NS(C)(=O)=O)cc2OC[C@@H](C)N(C(=O)C2CC2)C[C@H]1C,.,2,-1,1,0,-2
COc1ccc2c3c(n(C)c2c1)[C@H](CO)N(C(=O)c1cnccn1)CC31CCN(C(C)=O)CC1,.,.,.,-6,0,-5
Cc1ccc(C2C=C(c3ccccc3OC(F)F)Nc3ncnn32)cc1 (stereo not given),-4,107*,0,.,.,.
COC(=O)C1=CO[C@@H](O[C@@H]2O[C@H](CO)[C@@H](O)[C@H](O)[C@H]2O)C2C1CC(O)O[C@H]2C (stereo not given in full),1,-1,1,23*,0,8
NC(=O)C1CCN(C(=O)c2cnn(-c3ccccc3)c2NC(=O)c2cccc(F)c2)CC1,-9,-4,-1,3,2,3
O=C1C2C3C=CC(C3)C2C(=O)N1c1ccncc1 (stereo not given),-9,1,-1,.,.,.
N#C[C@H]1[C@H](c2ccc(-c3cccc(F)c3)cc2)[C@@H](CO)N1c1nc(-c2ccccc2)cs1,.,.,.,38*,-2,5
CCN(CC)C(=O)c1sc(N)c(C(=O)OC(C)C)c1C,3,1,-2,.,.,.
CCOC1=C2CN(S(=O)(=O)c3ccc(C)cc3)[C@H](c3ccc(CC)cc3)C[C@@H]2N(S(=O)(=O)c2ccc(C)cc2)[C@H](c2ccccc2)C1,.,-5,-1,95*,-4,-2
C[C@H]1CN([C@@H](C)CO)S(=O)(=O)c2ccc(C3=CCCC3)cc2O[C@@H]1CN(C)C(=O)CN(C)C,.,6,1,7,2,13
COc1cccc(S(=O)(=O)Nc2ccc3c(c2)C(=O)N(C)C[C@H](OC)[C@H](C)CN[C@@H](C)CO3)c1,.,-2,-1,20*!,0,11
C[C@@H]1CCCCO[C@@H](CN(C)C(=O)Nc2ccc(F)cc2)[C@@H](C)CN([C@@H](C)CO)C(=O)c2cc(NC(=O)Nc3ccc(F)cc3)ccc2O1,.,.,0,-17,2,3
O=C(NN=Cc1ccccc1O)c1cccc([N+](=O)[O-])c1,6,2,-1,14,11*,0
CCCCNC(=S)N/N=C/c1ccc(C#N)cc1,-5,.,86*,.,-2,-11
Cc1cnc(NC(=O)c2ccc3c(c2)OCCO3)s1,-7,-142,-4,-2,9.0*,4
COc1ccc(Cl)cc1-c1n[nH]c(=S)n1C1CCCCC1,12,-4,2,.,.,.
NC(=O)CC[C@H](NC(=O)[C@H](Cc1ccccc1)n1c(=O)[nH]c2ccccc2c1=O)C(=O)N1CCC[C@H]1C(=O)O,.,6,-1,66*,-1,0
O=C(Nc1nnc(Cc2ccccc2F)s1)Nc1ccccc1F,1,-2,-1,0,0,1
Cc1c(NC(=O)C(C)OC(=O)c2nc(Cl)ccc2Cl)c(=O)n(-c2ccccc2)n1C (stereo not given),-2,5,6,-6,-2,-2
C[C@H](CO)N1C[C@H](C)[C@@H](CN(C)Cc2ccncc2)Oc2cc(-c3cccnc3)ccc2S1(=O)=O,.,-63,0,-17,-1,7
C[C@@H]1CN([C@@H](C)CO)C(=O)c2cc(N(C)C)ccc2O[C@H]1CN(C)S(=O)(=O)c1cn(C)cn1,.,-30,11,-5,-1,3
O=C(CSc1nc2c(cnn2-c2ccccc2)c(=O)[nH]1)N1CCOCC1,3,142*,-1,.,.,.

# Compound activity: PubChem, Broad Institute
